Molecules are shown by their SMILES.

This data set can be described thus: Toxicity liver stage against HepG2, at 10uM. Type of data set: cell-based. More on the design: test concentration 10 uM, cell line HepG2-A16-CD81EGFP. To be noted: human, HepG2-A16-CD81EGFP cells; read-out: INHIBITION
In a few lines:
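Uninfected HepG2-A16-CD81EGFP cells, 3 × 10^3 per well, 1536-well, plated on prespotted compound at 10 μM final, parasite-free screening media added to match infected plates; puromycin 10 μM positive, DMSO 0.5% negative; run in parallel with 48 h PbLuc assay at 37 °C, 5% CO2; viability by CellTiter-Glo luminescence, normalized to controls.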
Regarding `O=C1N(Cc2ccc(F)cc2)CCCC12CCN(C1CCSCC1)C2` (configuration not stated), the cytotoxicity at 10 µM is 1.77%.
Consider `O=C(c1ccoc1)N1CCC2(CC1)COC(COCc1ccccn1)C2` (configuration not stated), for which the cytotoxicity at 10 µM is -138%.
As to `CC(=O)N1C[C@@H](c2ccsc2)[C@@H]2CN(Cc3ccccc3Cl)CC[C@@H]21`, the cytotoxicity at 10 µM is 3.16%.
With `COCCN1CCC2(CCN(Cc3cccs3)CC2)C1=O`, the cytotoxicity at 10 µM is 1.22%.
As for `COCc1nc(CNc2cc(C)on2)cs1`, the figure is 4.05%; as for `CC(C)CCn1cc(C(C(=O)O)N2CCCN(C3CCCC3)CC2)cn1` (configuration not stated), -5.84%.
On to `CN(Cc1cc(C[C@@H]2C[C@H](N)C2(C)C)no1)c1ccccc1`, for which the cytotoxicity at 10 µM was -1.8%.
Regarding `CC(=O)N(Cc1ccsc1)c1ccccc1`, the cytotoxicity at 10 µM was -1.74%.
Next, `Cc1cnn(C2CN(CC(O)c3ccccc3)C2)c1` (configuration not stated): -2.55%.
As for `CC(NC(=O)c1cccc[n+]1[O-])C1CC1` (configuration not stated), the figure is 5.31%.
For the compound `O=C(O)[C@@H]1CN(Cc2nc3ncccn3n2)C[C@H]1c1cccc(F)c1`, the cytotoxicity at 10 µM is -10.6%.
In the case of `c1ccc(Oc2nccnc2C2CCN(C3CCOCC3)CC2)cc1`, the cytotoxicity at 10 µM came to 4.38%.
As for `Cc1cc(NC(=O)CCCn2ccnc2C)nc(C(C)C)n1`, the figure is -5.73%; as for `O=C(Nc1ccc(CCN2CCOCC2)cc1)C1CCC1`, -9.95%.
Regarding `O=C(CN1CC(c2ccccc2)CC1=O)N1CCC(c2ncc[nH]2)CC1` (configuration not stated), the cytotoxicity at 10 µM was -0.234%.
On to `O=C(NC[C@@H]1CCCO1)c1cc(Br)cnc1N1CCCCC1`, for which the cytotoxicity at 10 µM was -1.69%.
Turning to `CNc1nc(C(=O)N2CCC3(CCCN(CC4CC4)C3=O)C2)cs1` (configuration not stated), the cytotoxicity at 10 µM amounted to 5.33%.
As to `O=C1CCC(C(=O)NCCOc2cccc(Cl)c2Cl)CN1` (configuration not stated), the cytotoxicity at 10 µM came out at 4.48%.
On to `Cc1noc(OCc2ccc(C#N)cc2)n1`, for which the cytotoxicity at 10 µM is -10.2%.
In the case of `O=C(c1cscn1)N1CCC2(CN(Cc3nccs3)C2)C1`, the cytotoxicity at 10 µM was -72.6%.
`CC(=O)N1C[C@@H](F)[C@@H](OCc2nc3cc(C)c(C)cc3[nH]2)C1`: the cytotoxicity at 10 µM came out at 1.77%.
Next, `NC(=O)NC(=O)CCN1CCC(C(=O)c2cc(F)ccc2F)CC1`: 9.69%; `CCC1CN(C(=O)c2[nH]nc(C)c2Br)CCO1` (configuration not stated): -3.22%.
As for `CCOCCNC(=O)c1cccc(S(=O)(=O)NC[C@@H]2C[C@H](F)CN2)c1`, the figure is -18.8%.
For `CC(=O)NS(=O)(=O)c1ccc2c(c1)N(C)CCC2`, the cytotoxicity at 10 µM is -0.89%.
As to `CC(=O)N(Cc1noc(C2CC2)n1)C1CCN(Cc2ccccc2)C1` (configuration not stated), the cytotoxicity at 10 µM was -5.59%.
Next, `COC1CCN(CC(=O)NCc2ccc(OCC(N)=O)cc2)CC1`: -0.094%.
As for `CC(C)Oc1ccc(NCc2ccc([S+](C)[O-])cc2)c(F)c1` (configuration not stated), the figure is 22.4%; as for `Cn1ccc(C(=O)N2CCC(Cc3cnc4[nH]ccc4c3)C2)n1` (configuration not stated), -5%; as for `Cn1ccc(CN2CCC(OCc3ccccc3)CC2)cc1=O`, 0.259%.
Regarding `Cn1c(CN2CCOC(CCc3ccncn3)C2)nc2ccccc21` (configuration not stated), the cytotoxicity at 10 µM was -4.42%.
On to `Cc1ncccc1C(=O)NCc1ccccc1CN(C)Cc1ccco1`, for which the cytotoxicity at 10 µM turned out to be 8.35%.
As for `Cc1ccc(C(=O)N2CCC3(CCN3Cc3ccc(F)cc3)C2)cn1` (configuration not stated), the cytotoxicity at 10 µM is -116%.
Take `CCc1noc(CN(C)CCC(=O)Nc2ccc(Cl)cc2)n1`: the cytotoxicity at 10 µM was 2.78%.
`COC(=O)COc1cc(NCc2c(C)noc2C)c(Cl)cc1C`: the cytotoxicity at 10 µM stood at 3.2%.
On to `CNC(=O)COc1nc(C(C)(C)C)no1`, for which the cytotoxicity at 10 µM was -0.425%.
In the case of `Cn1c(CN2CCCCC2)nnc1C1CCCN(C(=O)CCC(N)=O)C1` (configuration not stated), the cytotoxicity at 10 µM was 3.94%.
Turning to `CCOc1ncccc1CNC(=O)N1CCCC1c1ccsc1` (configuration not stated), the cytotoxicity at 10 µM is -7.69%.
Consider `CCOCCN1CCN(Cc2nc(C)no2)CC1CC` (configuration not stated), for which the cytotoxicity at 10 µM is 13.1%.
With `NC(=O)N1CCCN(C(=O)Nc2cc(-n3cccc3)ccc2F)CC1`, the cytotoxicity at 10 µM was -2.09%.
Turning to `Cc1ccc(CNS(=O)(=O)C=c2[nH]c(=O)n3cccc3c2=O)cc1`, the cytotoxicity at 10 µM worked out at 6.38%.
In the case of `COCC1c2nnn(CC3CC3)c2CCN1C(=O)c1sccc1C` (configuration not stated), the cytotoxicity at 10 µM was -147%.
As for `COc1ccc(F)c(CN2CCCC3(CCN(C4CCOCC4)C3)C2)c1` (configuration not stated), the figure is -1.48%; as for `c1ccc(N2CCCC3(CCN(Cc4cccs4)C3)C2)nc1` (configuration not stated), 12.7%.
As for `Cc1noc(-c2ccc(N(C)Cc3ccncc3C)nc2)n1`, the figure is -15.1%; as for `Oc1ccccc1-c1cc(-c2nc(C3CC3)n[nH]2)[nH]n1`, 0.45%; as for `CS(=O)(=O)NC[C@]1(O)CCN(C(=O)Cc2cccs2)C[C@H]1O`, -17.9%.
For `CC1(C)CC(C(=O)N2CCC3(CCC(=O)N(C4CC4)C3)CC2)CCO1` (configuration not stated), the cytotoxicity at 10 µM was determined as 0.868%.
With `CCNC(=O)[C@@H]1C[C@H](N)CN1C(=O)c1c[nH]c2ccccc12`, the cytotoxicity at 10 µM was -8.34%.
Consider `Cc1nn(C)c(Cl)c1C1CCCN1Cc1nc(C2CC2)no1` (configuration not stated), for which the cytotoxicity at 10 µM was -6.42%.
Next, `Cc1ccccc1C(=O)NCCCN1CCc2ccccc2C1`: -16.5%; `CN1CCN(c2cnn(CCn3cccn3)c(=O)c2)CC1`: -47.4%.
Next, `Cc1ncc(CN(C)C)c(C2CCCN2c2ncccn2)n1` (configuration not stated): -0.6%.
For the compound `O=S(=O)(NCc1ccc(S(=O)(=O)N2CCCC2)s1)c1ccc(Cl)c(Cl)c1`, the cytotoxicity at 10 µM is -41.8%.
`O=C1CCN(C(=O)C2(c3ccc(Br)cc3)CC2)CCN1`: the cytotoxicity at 10 µM stood at 1.56%.
As to `CC1CCN(S(=O)(=O)NCc2ccccc2Cn2cncn2)CC1`, the cytotoxicity at 10 µM is -2.72%.
On to `CCC(=O)N1CSCC1C(=O)Nc1ccccc1-c1cccs1` (configuration not stated), for which the cytotoxicity at 10 µM is -3.8%.
Turning to `CCC(C)N(Cc1sccc1C)C(=O)c1ccc2cccnc2n1` (configuration not stated), the cytotoxicity at 10 µM came out at 2.05%.
As for `CC1CCC(NS(=O)(=O)CC(=O)NC(C2CC2)C2CC2)CC1` (configuration not stated), the cytotoxicity at 10 µM is -2.8%.
Turning to `CC(C)(C)C(=O)NCCC(=O)Nc1cc(C#N)cn1C(C)(C)C`, the cytotoxicity at 10 µM was found to be 2.02%.
As for `COc1cccc(OCC(=O)N2CCCSCC2CN2CCOCC2)c1` (configuration not stated), the cytotoxicity at 10 µM came to 4.01%.
`N#Cc1cccnc1NC1CCN(c2ccccc2OC(F)F)C1=O` (configuration not stated): the cytotoxicity at 10 µM is 6.37%.
Next, `CCOC(=O)C1(Cc2ccccc2)CCCN(Cc2nccn2CC)C1` (configuration not stated): 8.82%; `O=C(c1ccncc1)N1CC[C@H]2[C@H]1CCN2S(=O)(=O)C1CC1`: -126%; `CC(C)c1nnc2n1CCN(C(=O)CN1CCc3sccc3C1)C2`: -4.97%.
As to `Cc1noc(C2CCC3(CCN(C(=O)C4=CCCCC4)CC3)O2)n1` (configuration not stated), the cytotoxicity at 10 µM is -7.36%.
Regarding `COC(=O)C(NC(=O)C1CCCC1)c1cc(F)ccc1F` (configuration not stated), the cytotoxicity at 10 µM stood at 5.67%.
In the case of `Cc1ccc(Sc2ccc(CN3CCC4(CC3)NCCNC4=O)o2)cc1`, the cytotoxicity at 10 µM is -6.71%.
For the compound `Cc1oncc1C(=O)N1CC[C@H]2[C@H]1CCN2S(C)(=O)=O`, the cytotoxicity at 10 µM was -99.4%.
Regarding `Cn1cc(CN2CCO[C@H]3CN(Cc4ccco4)C[C@H]32)cn1`, the cytotoxicity at 10 µM is -140%.
As for `Cc1ccc(Br)c(S(=O)(=O)NCc2ccnn2C)c1`, the figure is 0.67%; as for `CN(C(=O)c1ccc(-n2ncc(C#N)c2N)cc1)C1CCCC1`, -5.1%; as for `Cc1cnn(CCNCc2cc(-c3ccccc3)no2)c1`, -3.03%.
Take `Cc1nc[nH]c1CN1C[C@H]2CC[C@@H](C1)N(C(=O)CCc1cccnc1)C2`: the cytotoxicity at 10 µM is -14.2%.
As for `Cc1nc(C2CCCNC2)cc(N2CCc3nc(N)sc3C2)n1` (configuration not stated), the cytotoxicity at 10 µM is -47.4%.
As to `Cc1ccc(C(=O)N2C[C@@H]3OCCN(C)[C@@H]3C2)cn1`, the cytotoxicity at 10 µM was -68.3%.
For the compound `CC(C)c1nc(N2CCC(N3CCCC(O)C3)CC2)c2cnn(C)c2n1` (configuration not stated), the cytotoxicity at 10 µM is -127%.
In the case of `COCCN1CCCC(Cc2ccc(N3CCOCC3)nn2)C1` (configuration not stated), the cytotoxicity at 10 µM is -17.9%.
Regarding `N#Cc1ccc(C2CC(=O)Nc3c2cnn3C2CCCC2)cc1` (configuration not stated), the cytotoxicity at 10 µM stood at 13.2%.
Take `COc1ccccc1OCCC(=O)N1CCCC1Cn1cccn1` (configuration not stated): the cytotoxicity at 10 µM was -5.19%.
With `CC(C)c1nn(C)c(Cl)c1CNCc1ccc2c(c1)OCCO2`, the cytotoxicity at 10 µM was -1.64%.
As for `CNC(=O)CNC(=O)CC1C(=O)NCCN1Cc1ccccc1C` (configuration not stated), the figure is -2.88%; as for `CCOC(CC)C(=O)NCCC(=O)N1CCN(c2ccccn2)CC1` (configuration not stated), -7.4%.
As for `CC1COCCN1C(=O)COc1ccc(Oc2ccccn2)cc1` (configuration not stated), the figure is -8.87%.
`CCCc1nc(N2Cc3cnn(Cc4ccc(F)cc4)c3C2)no1`: the cytotoxicity at 10 µM stood at 17.3%.
Take `Cc1cc(CN2C[C@@H]3CC[C@H]2CN(Cc2c(C)noc2C)C3)ccc1F`: the cytotoxicity at 10 µM is -6.74%.
`COc1ccc(-c2nnc(CNCCn3cc(C)cn3)o2)cc1`: the cytotoxicity at 10 µM was 1.32%.
Turning to `Cc1cccc(CN2CCCC23CCNC3)n1` (configuration not stated), the cytotoxicity at 10 µM came out at 4.82%.
As to `O=C(O)COc1ccccc1CN1CCCC1c1cnccn1` (configuration not stated), the cytotoxicity at 10 µM is 22%.
As for `COc1cc(F)ccc1NC(=O)NC(C)C(=O)NC(C)(C)C` (configuration not stated), the figure is -6.1%; as for `CSc1ncccc1C(=O)N(C)C(C)Cc1ccccn1` (configuration not stated), 2.28%.
Turning to `N#Cc1cccc(CN2CC3(CCCCN3c3cccnc3)CC2=O)c1` (configuration not stated), the cytotoxicity at 10 µM is -7.27%.
Next, `O=C(Nc1cnccn1)[C@H]1C[C@H]2OCC[C@H]2N(c2ncc(F)cn2)C1`: 16.4%.
Consider `CC(NC(=O)C1CC1)C(=O)N(C)Cc1ccsc1` (configuration not stated), for which the cytotoxicity at 10 µM is 3.64%.
Regarding `Cc1ccc(CNC(=O)CCSCc2csc(C)n2)cn1`, the cytotoxicity at 10 µM is -10%.
On to `Cc1cc(NC(=O)NCC(C)N2CCc3ccccc32)no1` (configuration not stated), for which the cytotoxicity at 10 µM was -6.34%.
As for `CC(C)(C(N)=O)S(=O)(=O)c1ccc(Br)cc1`, the cytotoxicity at 10 µM was determined as 4.4%.

Values taken from ChEMBL document CHEMBL4513216, “Probing the Open Global Health Chemical Diversity Library for Multistage-Active Starting Points for Next-Generation Antimalarials” (ACS Infect Dis, 2020).
